# Reference: ChEMBL document CHEMBL1156597, “Structure-activity relationship of kahalalide F synthetic analogues” (J Med Chem, 2008)
# Experiments:
# [1] = test system: LoVo; experiment: Cytotoxicity against human doxorubicin resistant LoVo cells after 48 hrs by SRB assay; assay type: functional; conditions: for CC50: read-out: LC50 (the source's name)
# In short: (§1)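 Cells grown in RPMI 1640 with 10% FBS and penicillin/streptomycin at 37 °C and 5% CO₂, trypsinized, then seeded at 5 × 10³/well. After 18 h drug-free attachment, samples in DMSO/EtOH/PBS (0.5:0.5:99) were added for 48 h continuous exposure. Cells were fixed with cold TCA (1 h, 4 °C) and stained with SRB (10 min). Tris-solubilized stain read at 490 nm. Triplicate wells, mean ± SD; GI₅₀ derived.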
# [2] = test system: PANC-1; experiment: Cytotoxicity against human PANC1 cells after 48 hrs by SRB assay; assay type: functional; conditions: PANC-1, 48 h; for CC50: read-out: LC50 (the source's name); in short: as §1
# [3] = test system: HT-29; experiment: Cytotoxicity against human HT29 cells after 48 hrs by SRB assay; assay type: functional, cell-based; conditions: Homo sapiens, HT-29, 48 h; for CC50: read-out: LC50 (the source's name); in short: as §1
# [4] = test system: A549; experiment: Cytotoxicity against human A549 cells after 48 hrs by SRB assay; assay type: functional, cell-based; conditions: Homo sapiens, A549, 48 h; in short: as §1
# [5] = test system: LoVo; experiment: Cytotoxicity against human LoVo cells after 48 hrs by SRB assay; assay type: functional; conditions: for CC50: read-out: LC50 (the source's name)
# [6] = Cytotoxicity against human IGROV cells after 48 hrs by SRB assay; assay type: functional; conditions: for CC50: read-out: LC50 (the source's name); in short: as §1
# [7] = test system: K562; experiment: Cytotoxicity against human K562 cells after 48 hrs by SRB assay; assay type: functional; conditions: K562, 48 h; for CC50: read-out: LC50 (the source's name); in short: as §1
# [8] = test system: SK-BR-3; experiment: Cytotoxicity against human SKBR3 cells after 48 hrs by SRB assay; assay type: functional; conditions: SK-BR-3, 48 h; for CC50: read-out: LC50 (the source's name); in short: as §1
# [9] = test system: HeLa; experiment: Cytotoxicity against human HeLa cells after 48 hrs by SRB assay; assay type: functional; conditions: for CC50: read-out: LC50 (the source's name); in short: as §1
# [10] = test system: DU-145; experiment: Cytotoxicity against human DU145 cells after 48 hrs by SRB assay; assay type: functional, cell-based; conditions: Homo sapiens, DU-145, 48 h; for CC50: read-out: LC50 (the source's name); in short: as §1
# [11] = test system: SK-MEL-28; experiment: Cytotoxicity against human SK-MEL-28 cells after 48 hrs by SRB assay; assay type: functional, cell-based; conditions: Homo sapiens, SK-MEL-28, 48 h; for CC50: read-out: LC50 (the source's name); in short: as §1
# [12] = Cytotoxicity against human IGROV-ET cells after 48 hrs by SRB assay; assay type: functional; conditions: for CC50: read-out: LC50 (the source's name); in short: as §1
# [13] = Cytotoxicity against human HeLa-APL cells after 48 hrs by SRB assay; assay type: functional; in short: as §1
SMILES,GI50 [1] [nM],TGI [1] [nM],CC50 [1] [nM],GI50 [2] [nM],TGI [2] [nM],CC50 [2] [nM],CC50 [3] [nM],GI50 [4] [nM],LC50 [4] [nM],GI50 ([4]; read-out: GI50) [nM],TGI [5] [nM],CC50 [5] [nM],GI50 [6] [nM],GI50 ([6]; read-out: GI50) [nM],CC50 [6] [nM],CC50 [7] [nM],GI50 ([8]; read-out: GI50) [nM],CC50 [8] [nM],GI50 [9] [nM],TGI [9] [nM],also measured
C/C=C1\NC(=O)[C@H](Cc2ccc(F)c(F)c2)NC(=O)[C@@H](C(C)C)NC(=O)[C@@H]([C@H](C)CC)NC(=O)[C@H](NC(=O)[C@H](NC(=O)[C@H](CCCN)NC(=O)[C@H]2CCCN2C(=O)[C@H](NC(=O)[C@@H](NC(=O)[C@@H](NC(=O)[C@H](NC(=O)CCCC(C)C)C(C)C)[C@@H](C)O)C(C)C)C(C)C)[C@H](C)CC)[C@H](C)OC(=O)[C@H](C(C)C)NC1=O,18.4,20.5,52.8,575,979,1650,90.4,293,968,137,21.2,25.9,86.8,37.9,156,1610,30,134,98.1,177,GI50 [3]: 30.4 nM; TGI [3]: 28.7 nM; GI50 [5]: 12.8 nM; GI50 [7]: 732 nM; TGI [7]: 1090 nM; GI50 [8]: 31.9 nM; CC50 [9]: 466 nM; GI50 [10]: 131 nM; GI50 ([10]; read-out: GI50): 43 nM; CC50 [10]: 243 nM; GI50 [11]: 203 nM; GI50 ([11]; read-out: GI50): 128 nM; CC50 [11]: 323 nM; TGI [12]: 76.7 nM; GI50 ([12]; read-out: GI50): 47 nM; CC50 [12]: 515 nM; GI50 [13]: 155 nM; LC50 (concentration giving 50% net cell kill) [13]: 271 nM; TGI [13]: 166 nM
C/C=C1\NC(=O)[C@H](Cc2ccc3ccccc3c2)NC(=O)[C@@H](C(C)C)NC(=O)[C@@H]([C@H](C)CC)NC(=O)[C@H](NC(=O)[C@H](NC(=O)[C@H](CCCN)NC(=O)[C@H]2CCCN2C(=O)[C@H](NC(=O)[C@@H](NC(=O)[C@@H](NC(=O)[C@H](NC(=O)CCCC(C)C)C(C)C)[C@@H](C)O)C(C)C)C(C)C)[C@H](C)CC)[C@H](C)OC(=O)[C@H](C(C)C)NC1=O,29.5,29,148,606,909,1370,60.9,194,343,110,22.9,34.4,37.2,27.3,44.3,1320,21.7,32.7,71.6,94.6,GI50 [3]: 37.9 nM; TGI [3]: 39.1 nM; GI50 [7]: 287 nM; TGI [7]: 679 nM; GI50 [8]: 18.8 nM; CC50 [9]: 220 nM; GI50 [10]: 116 nM; GI50 ([10]; read-out: GI50): 50.9 nM; CC50 [10]: 224 nM; GI50 [11]: 213 nM; GI50 ([11]; read-out: GI50): 135 nM; CC50 [11]: 339 nM; TGI [12]: 60.4 nM; GI50 ([12]; read-out: GI50): 46.4 nM; CC50 [12]: 120 nM; GI50 [13]: 77.5 nM; LC50 (concentration giving 50% net cell kill) [13]: 205 nM; TGI [13]: 91.7 nM
C/C=C1\NC(=O)[C@H](Cc2cccc(Cl)c2)NC(=O)[C@@H](C(C)C)NC(=O)[C@@H]([C@H](C)CC)NC(=O)[C@H](NC(=O)[C@H](NC(=O)[C@H](CCCN)NC(=O)[C@H]2CCCN2C(=O)[C@H](NC(=O)[C@@H](NC(=O)[C@@H](NC(=O)[C@H](NC(=O)CCCC(C)C)C(C)C)[C@@H](C)O)C(C)C)C(C)C)[C@H](C)CC)[C@H](C)OC(=O)[C@H](C(C)C)NC1=O,40.8,35.7,340,869,1700,1700,153,429,911,194,27.9,69.1,44.7,41,48.5,1730,49.6,48.3,98.3,131,GI50 [3]: 40.2 nM; TGI [3]: 42.5 nM; GI50 [5]: 18.5 nM; GI50 [7]: 867 nM; TGI [7]: 1220 nM; GI50 [8]: 41.9 nM; CC50 [9]: 256 nM; GI50 [10]: 173 nM; GI50 ([10]; read-out: GI50): 100 nM; CC50 [10]: 305 nM; GI50 [11]: 313 nM; GI50 ([11]; read-out: GI50): 183 nM; CC50 [11]: 738 nM; TGI [12]: 97 nM; GI50 ([12]; read-out: GI50): 71.2 nM; CC50 [12]: 163 nM; GI50 [13]: 191 nM; LC50 (concentration giving 50% net cell kill) [13]: 275 nM; TGI [13]: 172 nM
C/C=C1\NC(=O)[C@H](Cc2ccc(Cl)cc2)NC(=O)[C@@H](C(C)C)NC(=O)[C@@H]([C@H](C)CC)NC(=O)[C@H](NC(=O)[C@H](NC(=O)[C@H](CCCN)NC(=O)[C@H]2CCCN2C(=O)[C@H](NC(=O)[C@@H](NC(=O)[C@@H](NC(=O)[C@H](NC(=O)CCCC(C)C)C(C)C)[C@@H](C)O)C(C)C)C(C)C)[C@H](C)CC)[C@H](C)OC(=O)[C@H](C(C)C)NC1=O,57.1,44.9,340,1140,1700,1700,143,473,934,227,55,83.8,62.9,46.3,112,1690,39.7,206,193,184,GI50 [3]: 36.5 nM; TGI [3]: 73.5 nM; GI50 [5]: 21.6 nM; GI50 [7]: 696 nM; TGI [7]: 1090 nM; GI50 [8]: 38.6 nM; CC50 [9]: 362 nM; GI50 [10]: 189 nM; GI50 ([10]; read-out: GI50): 112 nM; CC50 [10]: 388 nM; GI50 [11]: 393 nM; GI50 ([11]; read-out: GI50): 214 nM; CC50 [11]: 931 nM; GI50 [12]: 122 nM; GI50 ([12]; read-out: GI50): 86.2 nM; CC50 [12]: 175 nM; GI50 [13]: 215 nM; LC50 (concentration giving 50% net cell kill) [13]: 286 nM; TGI [13]: 186 nM
C/C=C1\NC(=O)[C@H](Cc2ccc(OC)cc2)NC(=O)[C@@H](C(C)C)NC(=O)[C@@H]([C@H](C)CC)NC(=O)[C@H](NC(=O)[C@H](NC(=O)[C@H](CCCN)NC(=O)[C@H]2CCCN2C(=O)[C@H](NC(=O)[C@@H](NC(=O)[C@@H](NC(=O)[C@H](NC(=O)CC[C@@H](C)CC)C(C)C)[C@@H](C)O)C(C)C)C(C)C)[C@H](C)CC)[C@H](C)OC(=O)[C@H](C(C)C)NC1=O,237,214,79.2,3120,4340,1990,45.4,557,6420,526,285,106,502,442,581,1890,283,824,766,848,GI50 [5]: 320 nM; TGI [8]: 284 nM; CC50 [9]: 943 nM; GI50 [10]: 947 nM; GI50 ([10]; read-out: GI50): 858 nM; CC50 [10]: 1060 nM; TGI [11]: 1230 nM; GI50 ([11]; read-out: GI50): 1190 nM; CC50 [11]: 1280 nM; GI50 [12]: 384 nM; GI50 ([12]; read-out: GI50): 295 nM; CC50 [12]: 465 nM; GI50 [13]: 1010 nM; LC50 (concentration giving 50% net cell kill) [13]: 1220 nM; TGI [13]: 1160 nM
C/C=C1\NC(=O)[C@H](Cc2ccc(Cl)c(Cl)c2)NC(=O)[C@@H](C(C)C)NC(=O)[C@@H]([C@H](C)CC)NC(=O)[C@H](NC(=O)[C@H](NC(=O)[C@H](CCCN)NC(=O)[C@H]2CCCN2C(=O)[C@H](NC(=O)[C@@H](NC(=O)[C@@H](NC(=O)[C@H](NC(=O)CC[C@@H](C)CC)C(C)C)[C@@H](C)O)C(C)C)C(C)C)[C@H](C)CC)[C@H](C)OC(=O)[C@H](C(C)C)NC1=O,299,248,134,2090,1950,1810,201,206,6270,110,451,319,329,383,567,1850,283,1030,493,813,GI50 [5]: 426 nM; TGI [8]: 368 nM; CC50 [9]: 1100 nM; GI50 [10]: 370 nM; GI50 ([10]; read-out: GI50): 266 nM; CC50 [10]: 734 nM; GI50 [11]: 852 nM; GI50 ([11]; read-out: GI50): 587 nM; CC50 [11]: 1210 nM; GI50 [12]: 379 nM; GI50 ([12]; read-out: GI50): 246 nM; CC50 [12]: 539 nM; GI50 [13]: 1020 nM; LC50 (concentration giving 50% net cell kill) [13]: 1140 nM; TGI [13]: 1080 nM
